Legend:
[1] = target: T1, Transient receptor potential cation channel subfamily A member 1 (Rattus norvegicus, UniProt Q6RI86); test: Agonist activity at rat TRPA1 receptor expressed in HEK293 cells assessed as increase in intracellular Ca2+ concentration by spectrofluorimetric analysis; format: cell-based
Method in brief: (§1)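 HEK293 cells stably transfected with human TRPV1 or rat TRPA1 cDNA (pcDNA3, G-418 selection) were loaded 1 h at room temperature with Fluo-4-AM, washed and suspended in Tyrode's buffer pH 7.4. [Ca²⁺]i was read by stirred-cuvette spectrofluorimetry before and after adding test compound at various concentrations. Signal from untransfected cells was subtracted. Efficacy was taken as percent of ionomycin (4 µM) for TRPV1 and percent of allyl isothiocyanate (100 µM) for TRPA1; EC50 was also derived.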

[2] = target: Transient receptor potential cation channel subfamily A member 1 (Rattus norvegicus) (UniProt Q6RI86); test: Agonist activity at rat TRPA1 receptor expressed in HEK293 cells assessed as increase in intracellular Ca2+ concentration by spectrofluorimetric analysis relative to allyl isothiocyanate; format: cell-based; method in brief: as §1
[3] = target: T2, Transient receptor potential cation channel subfamily V member 1 (Homo sapiens, UniProt Q8NER1); test: Antagonist activity at human TRPV1 receptor expressed in HEK293 cells assessed as inhibition of capsaicin-induced intracellular Ca2+ elevation incubated for 5 mins prior to capsaicin-stimulation by spectrofluorimetric analysis; format: cell-based
Method in brief: (§2)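 Fluo-4-loaded HEK293 cells stably expressing human TRPV1 or rat TRPA1, in Tyrode's buffer pH 7.4, received test compound in the cuvette 5 min before agonist: capsaicin 0.1 µM for TRPV1, AITC 100 µM for TRPA1. The [Ca²⁺]i rise with agonist alone was set to 100%. IC50 came from a variable-slope sigmoidal fit. Untransfected-cell signal was subtracted.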

[4] = target: T2, Transient receptor potential cation channel subfamily V member 1; test: Agonist activity at human TRPV1 receptor expressed in HEK293 cells assessed as increase in intracellular Ca2+ concentration by spectrofluorimetric analysis relative to ionomycin; format: cell-based; method in brief: as §1
[5] = Selectivity ratio of IC50 for FAAH in rat brain membranes to IC50 for MAGL (unknown origin); format: cell membranes
[6] = target: T3, Monoglyceride lipase (Homo sapiens, UniProt Q99685); test: Inhibition of MAGL (unknown origin) expressed in African green monkey COS7 cell cytosolic fraction assessed as [3H]2-AG hydrolysis to [3H]arachidonic acid after 20 mins by beta counting analysis; design: species or system COS-7
T3 sequence (Q99685 whole entry): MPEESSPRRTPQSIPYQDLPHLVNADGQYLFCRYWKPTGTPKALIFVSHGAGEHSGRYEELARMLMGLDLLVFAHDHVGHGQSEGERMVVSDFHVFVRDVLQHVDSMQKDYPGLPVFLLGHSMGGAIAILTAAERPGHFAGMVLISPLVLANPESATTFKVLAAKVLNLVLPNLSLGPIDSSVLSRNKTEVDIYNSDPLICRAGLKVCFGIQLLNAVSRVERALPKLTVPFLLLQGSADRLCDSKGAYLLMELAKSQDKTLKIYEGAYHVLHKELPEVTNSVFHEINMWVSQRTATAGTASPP

[7] = target: T4, Fatty-acid amide hydrolase 1 (Rattus norvegicus, UniProt P97612); test: Inhibition of FAAH in rat brain membranes assessed as [14C]AEA hydrolysis to [14C]Ethanolamine after 30 mins by scintillation counting analysis; format: cell membranes
T4 sequence (P97612 whole entry): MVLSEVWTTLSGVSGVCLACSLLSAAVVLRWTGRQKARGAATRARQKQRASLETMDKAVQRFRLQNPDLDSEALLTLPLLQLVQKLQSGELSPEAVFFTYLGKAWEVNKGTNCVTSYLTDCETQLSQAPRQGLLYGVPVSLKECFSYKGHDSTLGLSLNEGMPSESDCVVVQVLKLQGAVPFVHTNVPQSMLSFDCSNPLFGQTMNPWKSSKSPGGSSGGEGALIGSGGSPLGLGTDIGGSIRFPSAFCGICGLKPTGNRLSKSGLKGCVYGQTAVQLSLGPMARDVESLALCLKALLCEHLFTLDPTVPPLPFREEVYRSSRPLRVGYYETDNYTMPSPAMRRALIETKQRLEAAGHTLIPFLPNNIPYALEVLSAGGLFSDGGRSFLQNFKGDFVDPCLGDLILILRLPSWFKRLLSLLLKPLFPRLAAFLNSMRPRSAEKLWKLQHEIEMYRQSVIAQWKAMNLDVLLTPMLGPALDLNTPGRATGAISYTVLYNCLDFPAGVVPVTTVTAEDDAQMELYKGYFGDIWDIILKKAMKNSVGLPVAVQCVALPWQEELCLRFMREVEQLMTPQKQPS
Method in brief: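 Rat brain membranes were incubated with [¹⁴C]AEA in 50 mM Tris-HCl pH 9 for 30 min at 37 °C. Released [¹⁴C]ethanolamine in the aqueous phase was counted by scintillation after CHCl₃/CH₃OH 2/1 extraction. IC50 was the concentration giving 50% inhibition.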

[8] = target: T1, Transient receptor potential cation channel subfamily A member 1; test: Antagonist activity at rat TRPA1 receptor expressed in HEK293 cells assessed as inhibition of allyl isothiocyanate-induced intracellular Ca2+ elevation incubated for 5 mins prior to allyl isothiocyanate-stimulation by spectrofluorimetric analysis; format: cell-based; method in brief: as §2
[9] = target: T2, Transient receptor potential cation channel subfamily V member 1; test: Agonist activity at human TRPV1 receptor expressed in HEK293 cells assessed as increase in intracellular Ca2+ concentration by spectrofluorimetric analysis; format: cell-based; method in brief: as §1
[10] = target: T5, Diacylglycerol lipase-alpha (Homo sapiens) (UniProt Q9Y4D2); test: Activation of human recombinant DAGLalpha expressed in African green monkey COS7 cells assessed as increase in 2-arachidonoylglycerol level per mg of extracted lipid at 3 uM preincubated for 10 mins measured after 20 mins by LC-MS analysis (reference value: 2.82 +/- 0.75 pmol); format: cell-based; settings: COS-7
T5 sequence (whole entry): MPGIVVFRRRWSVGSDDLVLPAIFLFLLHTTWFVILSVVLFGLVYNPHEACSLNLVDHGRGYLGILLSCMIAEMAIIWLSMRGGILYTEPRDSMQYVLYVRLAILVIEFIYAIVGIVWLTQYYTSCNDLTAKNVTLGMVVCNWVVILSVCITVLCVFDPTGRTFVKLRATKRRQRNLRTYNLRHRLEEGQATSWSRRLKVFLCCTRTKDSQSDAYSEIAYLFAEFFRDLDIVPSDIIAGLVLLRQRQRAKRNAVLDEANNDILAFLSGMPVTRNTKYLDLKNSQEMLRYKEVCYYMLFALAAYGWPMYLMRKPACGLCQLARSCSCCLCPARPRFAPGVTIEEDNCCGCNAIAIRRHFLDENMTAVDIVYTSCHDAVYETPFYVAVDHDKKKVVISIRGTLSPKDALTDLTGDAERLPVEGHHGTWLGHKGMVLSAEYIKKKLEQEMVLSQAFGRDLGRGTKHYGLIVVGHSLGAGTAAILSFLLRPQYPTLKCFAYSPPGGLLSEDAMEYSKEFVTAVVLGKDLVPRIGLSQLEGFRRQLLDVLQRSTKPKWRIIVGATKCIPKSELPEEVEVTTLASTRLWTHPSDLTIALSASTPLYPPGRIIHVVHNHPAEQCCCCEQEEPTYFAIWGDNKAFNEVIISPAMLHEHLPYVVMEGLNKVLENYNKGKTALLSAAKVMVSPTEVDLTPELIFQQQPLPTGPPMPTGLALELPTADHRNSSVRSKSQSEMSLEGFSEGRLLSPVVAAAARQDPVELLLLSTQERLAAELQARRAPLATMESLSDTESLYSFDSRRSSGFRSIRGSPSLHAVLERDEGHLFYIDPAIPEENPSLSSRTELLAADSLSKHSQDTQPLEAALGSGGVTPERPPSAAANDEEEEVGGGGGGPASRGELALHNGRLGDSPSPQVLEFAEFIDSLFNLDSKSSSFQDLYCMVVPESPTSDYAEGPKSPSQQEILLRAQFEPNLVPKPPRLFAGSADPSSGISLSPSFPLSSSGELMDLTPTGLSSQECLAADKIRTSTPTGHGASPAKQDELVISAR
Method in brief: (§3)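 About 10⁶ COS-7 cells overexpressing human recombinant DAGL-α per data point. Cells were preincubated 10 min with compound, then incubated 20 min at 37 °C with vehicle or ionomycin 3 µM. They were then homogenized in CHCl₃/CH₃OH/Tris-HCl 50 mM pH 7.4 (2/1/1) containing 5 pmol each of d⁸-AEA, d⁵-2-AG and d⁴-OEA as internal standards. Results in pmol/mg lipid extracted, means ± SD, n = 4.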

[11] = target: T5, Diacylglycerol lipase-alpha (Homo sapiens); test: Activation of human recombinant DAGLalpha expressed in African green monkey COS7 cells assessed as increase in N-oleoylethanolamine level per mg of extracted lipid at 3 uM preincubated for 10 mins measured after 20 mins by LC-MS analysis (reference value: 1.08 +/- 0.17 pmol); format: cell-based; settings: COS-7; method in brief: as §3
[12] = target: T5, Diacylglycerol lipase-alpha (Homo sapiens); test: Activation of human recombinant DAGLalpha expressed in African green monkey COS7 cells assessed as increase in anandamide level per mg of extracted lipid at 3 uM preincubated for 10 mins measured after 20 mins by LC-MS analysis (reference value: 0.16 +/- 004 pmol); format: cell-based; settings: COS-7; method in brief: as §3
[13] = target: T5, Diacylglycerol lipase-alpha (Homo sapiens); test: Activation of human recombinant DAGLalpha expressed in African green monkey COS7 cells assessed as increase in 2-arachidonoylglycerol level per mg of extracted lipid at 1 uM preincubated for 10 mins measured after 20 mins by LC-MS analysis in presence of ionomycin (reference value: 2.82 +/- 0.75 pmol); format: cell-based; settings: COS-7
Method in brief: (§4)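 About 10⁶ COS-7 cells overexpressing human recombinant DAGL-α per point, preincubated 10 min with test compound or not, then 20 min at 37 °C with vehicle or ionomycin 3 µM. Cells homogenized in CHCl₃/CH₃OH/Tris-HCl 50 mM pH 7.4 (2/1/1) with 5 pmol d⁸-AEA, d⁵-2-AG and d⁴-OEA as internal standards. Levels in pmol/mg lipid extracted, mean ± SD, n = 4.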

[14] = target: T5, Diacylglycerol lipase-alpha (Homo sapiens); test: Activation of human recombinant DAGLalpha expressed in African green monkey COS7 cells assessed as increase in N-oleoylethanolamine level per mg of extracted lipid at 1 uM preincubated for 10 mins measured after 20 mins by LC-MS analysis in presence of ionomycin (reference value: 1.08 +/- 0.17 pmol); format: cell-based; settings: COS-7; method in brief: as §4
[15] = target: T5, Diacylglycerol lipase-alpha (Homo sapiens); test: Activation of human recombinant DAGLalpha expressed in African green monkey COS7 cells assessed as increase in anandamide level per mg of extracted lipid at 1 uM preincubated for 10 mins measured after 20 mins by LC-MS analysis in presence of ionomycin (reference value: 0.16 +/- 004 pmol); format: cell-based; settings: COS-7; method in brief: as §4

T2 sequence (Q8NER1 whole entry): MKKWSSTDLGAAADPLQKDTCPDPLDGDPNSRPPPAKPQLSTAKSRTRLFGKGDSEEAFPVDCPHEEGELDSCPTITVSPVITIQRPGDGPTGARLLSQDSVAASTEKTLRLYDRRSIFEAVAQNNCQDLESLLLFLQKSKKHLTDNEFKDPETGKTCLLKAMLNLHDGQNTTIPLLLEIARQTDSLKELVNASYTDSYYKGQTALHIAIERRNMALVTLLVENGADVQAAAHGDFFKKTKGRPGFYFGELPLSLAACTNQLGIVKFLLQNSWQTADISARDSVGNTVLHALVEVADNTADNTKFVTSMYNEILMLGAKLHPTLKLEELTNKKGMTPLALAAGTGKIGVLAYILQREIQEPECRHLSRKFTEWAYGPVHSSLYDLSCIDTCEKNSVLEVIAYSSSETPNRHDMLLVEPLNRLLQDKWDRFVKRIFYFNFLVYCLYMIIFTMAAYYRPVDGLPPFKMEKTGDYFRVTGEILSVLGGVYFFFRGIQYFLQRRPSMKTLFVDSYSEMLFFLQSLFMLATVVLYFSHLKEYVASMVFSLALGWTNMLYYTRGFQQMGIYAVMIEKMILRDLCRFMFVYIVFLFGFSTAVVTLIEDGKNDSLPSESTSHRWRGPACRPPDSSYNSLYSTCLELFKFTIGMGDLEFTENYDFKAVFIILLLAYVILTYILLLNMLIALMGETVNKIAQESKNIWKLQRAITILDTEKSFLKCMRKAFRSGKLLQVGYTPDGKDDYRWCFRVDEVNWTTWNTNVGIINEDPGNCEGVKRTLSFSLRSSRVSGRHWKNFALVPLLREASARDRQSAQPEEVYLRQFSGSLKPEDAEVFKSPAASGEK
T1 sequence (Q6RI86 whole entry): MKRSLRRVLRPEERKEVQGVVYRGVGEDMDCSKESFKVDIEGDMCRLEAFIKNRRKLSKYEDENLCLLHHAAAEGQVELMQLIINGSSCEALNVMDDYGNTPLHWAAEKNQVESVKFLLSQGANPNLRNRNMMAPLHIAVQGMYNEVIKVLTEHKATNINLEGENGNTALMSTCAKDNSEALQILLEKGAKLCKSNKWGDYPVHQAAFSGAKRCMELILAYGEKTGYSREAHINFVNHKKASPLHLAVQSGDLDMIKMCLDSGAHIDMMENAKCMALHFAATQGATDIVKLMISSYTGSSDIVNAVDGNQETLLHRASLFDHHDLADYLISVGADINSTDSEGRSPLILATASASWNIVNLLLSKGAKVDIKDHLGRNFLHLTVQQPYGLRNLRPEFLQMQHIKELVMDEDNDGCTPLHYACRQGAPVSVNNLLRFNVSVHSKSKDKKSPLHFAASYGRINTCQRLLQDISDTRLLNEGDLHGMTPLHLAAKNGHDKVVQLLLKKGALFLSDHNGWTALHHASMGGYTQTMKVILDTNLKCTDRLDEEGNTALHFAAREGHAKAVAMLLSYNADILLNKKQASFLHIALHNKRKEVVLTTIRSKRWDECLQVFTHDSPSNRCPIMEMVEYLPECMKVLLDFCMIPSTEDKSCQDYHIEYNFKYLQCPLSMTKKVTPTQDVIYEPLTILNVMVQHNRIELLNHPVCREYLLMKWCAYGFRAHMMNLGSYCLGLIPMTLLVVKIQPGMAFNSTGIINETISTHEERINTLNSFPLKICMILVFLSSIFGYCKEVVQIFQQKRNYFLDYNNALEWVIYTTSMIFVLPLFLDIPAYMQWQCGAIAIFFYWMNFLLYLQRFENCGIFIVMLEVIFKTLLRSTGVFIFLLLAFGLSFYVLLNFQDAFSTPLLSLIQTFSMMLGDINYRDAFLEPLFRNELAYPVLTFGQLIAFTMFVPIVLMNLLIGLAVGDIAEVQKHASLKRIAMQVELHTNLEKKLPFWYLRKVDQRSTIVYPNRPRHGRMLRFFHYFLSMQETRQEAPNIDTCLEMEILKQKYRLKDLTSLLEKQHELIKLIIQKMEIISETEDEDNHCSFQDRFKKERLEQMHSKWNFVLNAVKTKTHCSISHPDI
Transient receptor potential cation channel subfamily A member 1 (Rattus norvegicus), sequence (Q6RI86 whole entry): as above

| SMILES | EC50 [1] [µM] | Efficacy [2] [%] | IC50 [3] [µM] | Efficacy [4] [%] | Ratio IC50 [5] | IC50 [6] [µM] | IC50 [7] [µM] | IC50 [8] [µM] | EC50 [9] [µM] | Activity [10] [pmol] | Activity [11] [pmol] | Activity [12] [pmol] | Activity [13] [pmol] | Activity [14] [pmol] | Activity [15] [pmol] |
| --- | --- | --- | --- | --- | --- | --- | --- | --- | --- | --- | --- | --- | --- | --- | --- |
| Cc1cccc(-c2ccc(Cc3nnnn3C(=O)N(C)C)cc2)c1 | 32.8 | 233 | > 100 | < 10 | 39 | > 1 | 0.0097 | 41 | – | – | – | – | – | – | – |
| CN(CCCCc1ccccc1)C(=O)n1nnnc1Cc1ccc(-c2ccccc2)cc1 | 20.1 | 89.9 | 7.1 | 45.7 | – | > 1 | 0.0213 | 83.7 | 1.5 | – | – | – | – | – | – |
| Cc1ccc(-c2ccc(Cc3nnnn3C(=O)N(C)C)cc2)cc1 | 19.7 | 388 | > 100 | 28 | – | > 1 | 0.0071 | 15.9 | 22.5 | – | – | – | – | – | – |
| CN(Cc1ccc2ccccc2c1)C(=O)n1nnnc1Cc1ccc(-c2ccccc2)cc1 | 13.5 | 53.9 | 7.6 | 34.1 | – | > 1 | 0.0867 | 15 | 2.5 | – | – | – | – | – | – |
| C[C@H](CCC(=O)O)C[C@H](C)C[C@H](C)C(=O)/C=C(\O)[C@H](C)C[C@H](C)C/C=C/[C@@H](C)[C@@H](O)[C@@H](C)[C@@H](O)C[C@@H]1CC[C@@](C)([C@H]2CC[C@@](C)([C@@H](C)O)O2)O1 | – | – | – | – | – | – | – | – | – | 15.7 | 3.99 | 0.37 | – | – | – |
| O=C(N1CCCCC1)n1nnnc1Cc1ccc(-c2ccccc2)cc1 | 6.5 | 106 | 22.6 | 67.4 | – | > 1 | 0.0382 | 12.5 | 5.9 | – | – | – | – | – | – |
| CN(C)C(=O)n1nnnc1Cc1ccc(-c2cccc(C(N)=O)c2)cc1 | 50.1 | 30.7 | > 100 | 21.3 | – | > 1 | 0.011 | > 100 | 32.3 | – | – | – | – | – | – |
| CN(C)C(=O)n1nnc(Cc2ccc(-c3cccc(O)c3)cc2)n1 | – | < 10 | > 100 | < 10 | – | 0.01 | 0.012 | 98.9 | – | – | – | – | 413 | 7.25 | 0.41 |
| CN(C(=O)n1nnnc1Cc1ccc(-c2ccccc2)cc1)C1CCCCC1 | 4.9 | 84.7 | 18.3 | 45.6 | – | > 1 | 0.725 | 14.9 | 13.4 | – | – | – | – | – | – |

Source: ChEMBL document CHEMBL2375292, “Biaryl tetrazolyl ureas as inhibitors of endocannabinoid metabolism: modulation at the N-portion and distal phenyl ring” (Eur J Med Chem, 2013)
